From ChEMBL document CHEMBL1122228, “1-(Aminomethyl)-6,7-dihydroxytetralin derivatives: synthesis and assessment of dopamine-like effects” (1983)
Active and inactive are the calls of the source. The rule behind the calls is not given here.

Legend:
Felis catus [1] = experiment: Ability to lower arterial blood pressure in cat at 1.7 umol/kg; assay type: functional, Artery
In short: (§1)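 Cats of either sex, 4–6 kg, anesthetized with intraperitoneal pentobarbital sodium (30 mg/kg), intubated and ventilated by respirator. Arterial blood pressure and heart rate were monitored. Test doses ranged from 0.5 to 1.0 mg/kg.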

Felis catus [2] = experiment: Ability to lower arterial blood pressure in cat at 3.4 umol/kg; assay type: functional, Artery; in short: as §1
Felis catus [3] = experiment: Inhibition of positive chronotropic response induced by stimulation of cardioaccelerator nerve of cat at 1 mg/kg (iv); Inactive; assay type: functional, organism-based; design: dose 1 mg/kg
In short: (§2)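 Cats of either sex, 4–6 kg, were anesthetized with intraperitoneal pentobarbital sodium (30 mg/kg) and pretreated with atropine sulfate (200 μg/kg) and hexamethonium bromide (10 mg/kg). They were intubated and ventilated, with the chest opened. Bipolar platinum electrodes were placed on the right postganglionic cardioaccelerator nerves, stimulated at 2 Hz for 30 s, 2-ms pulses, supramaximal 20–25 V. Heart rate was recorded. Compounds were given iv up to 1 mg/kg.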

Felis catus [4] = experiment: Active dose range of hypotensive effect in cat; range is 0.008-0.032 uM/kg.; assay type: functional
Felis catus [5] = experiment: Inhibition of positive chronotropic response induced by stimulation of cardioaccelerator nerve of cat at 1 mg/kg (iv); assay type: functional; in short: as §2

SMILES | Activity (Felis catus [3]) | other results
Br.CN(C)CC1CCCc2cc(O)c(O)cc21 (stereo unspecified) | inactive | BP (Felis catus [1]): 31.5 mmHg; BP (Felis catus [2]): 34.5 mmHg
CN1CCc2cccc3c2[C@H]1Cc1ccc(O)c(O)c1-3 [APOMORPHINE] | – | Dose range (Felis catus [4]): 0.032 µM/kg; ED50 (Felis catus [5]): 0.022 µmol/kg
CNCC1CCCc2cc(O)c(O)cc21 (stereo unspecified) | inactive | –
CCNCC1CCCc2cc(O)c(O)cc21 (stereo unspecified) | inactive | –
CC(C)N(C)CC1CCCc2cc(O)c(O)cc21 (stereo unspecified) | inactive | –
CC(C)NCC1CCCc2cc(O)c(O)cc21 (stereo unspecified) | inactive | –
CCN(CC)CC1CCCc2cc(O)c(O)cc21 (stereo unspecified) | inactive | –
CCCNCC1CCCc2cc(O)c(O)cc21 (stereo unspecified) | inactive | –
